Experimental data from PMC4980077 (The FEBS journal, 2016).

Key:
PKA-Cα = assay: 32P phosphorylation; assay type: biochemical; conditions: PKA-Cα 20 nM, pH 7.5; n = 3
Procedure, shortened: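 Substrate was His-tagged human smAKAP (wild type, or S66D with PKA-Cα) at 10 μM. It was incubated with 20 nM recombinant kinase in 50 mM MOPS pH 7.5 containing 10 mM MgCl2, 200 μM ATP and [32P]ATP. Aliquots were quenched in 30% acetic acid at 0, 5, 10 and 15 min. Results are means ± SD of 3 independent experiments.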

PKA-RIβ = assay: Confocal colocalization with PKA-RIβ-mKO2 in HeLa cells; assay type: cell-based; conditions: for localization of PKA-RIβ on co-transfection: phosphomimetic mutant + PKA-RIβ-mKO2
Procedure, shortened: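 HeLa cells co-expressed GFP-tagged smAKAP (wild type, S66E or S66D) with mKO2-tagged PKA-RIα or RIβ. Cells were washed in ice-cold PBS, fixed in ice-cold 4% formaldehyde in PBS, washed twice and imaged by confocal microscopy through a 63× oil objective. Stimulated cells received calyculin A plus 8-CPT-cAMP and were imaged live.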

PKA-RIα = assay: Confocal colocalization with PKA-RIα in HeLa cells; assay type: cell-based; conditions: phosphomimetic mutant + PKA-RIα-mKO2

phosphorylation by PKA (PKA-Cα)	Molecule	localization of PKA-RIβ on co-transfection (PKA-RIβ)	localization of PKA-RIα on co-transfection (PKA-RIα)	colocalization with PKA-RIβ-mKO2 (PKA-RIβ; transfected, confocal, unstimulated)
no detectable levels of phosphorylation	smAKAP-S66D: recombinant smAKAP with Ser66 mutated to an aspartic acid (protein, UniProt Q9BSF0 2-95, looked up, variant S66D) Small membrane A-kinase …: GCMKSKQTFPFPTIYEGEKQHESEEPFMPEERCLPRMASPVNVKEEVKEPPGTNTVILEYAHRLDQDILCDALQQWACNNIKYHDIPYIESEGP			
	smAKAP-S66D-GFP: phosphomimetic mutant GFP fusion (protein, UniProt Q9BSF0 2-95, looked up, variant S66D, GFP fusion) Small membrane A-kinase …: GCMKSKQTFPFPTIYEGEKQHESEEPFMPEERCLPRMASPVNVKEEVKEPPGTNTVILEYAHRLDQDILCDALQQWACNNIKYHDIPYIESEGP	predominantly resided in the cytoplasm	predominantly resided in the cytoplasm	
	smAKAP-S66E-GFP: phosphomimetic mutant GFP fusion (protein, UniProt Q9BSF0 2-95, looked up, variant S66E, GFP fusion) Small membrane A-kinase …: GCMKSKQTFPFPTIYEGEKQHESEEPFMPEERCLPRMASPVNVKEEVKEPPGTNTVILEYAHRLEQDILCDALQQWACNNIKYHDIPYIESEGP	predominantly resided in the cytoplasm	predominantly resided in the cytoplasm	no colocalization occurs
